One series is described as follows: Plasma protein binding. As to conditions: both test concentrations. The format is in vitro ADME.
Another series is described as follows: Plasma stability, human. It counts as in vitro ADME. The settings on record: 3 h, both test concentrations.
Another series deals with DNA. The series is described as follows: Ethidium bromide displacement. The format is binding.
In series [1] the test system is methicillin-resistant Staphylococcus aureus 700787. The series is described as follows: Antimicrobial broth dilution assay, MRSA. As to conditions: methicillin-resistant Staphylococcous aureus. The format is cell-based. The method, boiled down: (§1)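 Broth microdilution in microtiter format at 37 °C against the ATCC strains, with MIC as the read-out. C. albicans was grown in Sabouraud dextrose broth; MRSA and P. aeruginosa were grown in cation-supplemented Mueller-Hinton broth.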
On the technique in general: Broth dilution looks for growth in wells or tubes with falling amounts of substance.

The next series in a line: Plasma stability, mouse. The format is in vitro ADME. The settings on record: 3 h, both test concentrations.
Series [2] relates to Pseudomonas aeruginosa 27853. The series is described as follows: Antimicrobial broth dilution assay, P. aeruginosa. The format is cell-based. The method, boiled down:
as §1

The nature of the next series: Solubility. The format is physicochemical. The settings on record: three physiologically relevant pH levels.
In series [3] the test system is PANC-1 human pancreatic carcinoma cells. The series is described as follows: Cell cycle analysis by flow cytometry. It counts as cell-based. As to conditions: PANC-1, 24 h, doses ≤ 46.5 μM. (In flow cytometry, cells or beads pass a laser one at a time.)
Another series relates to Candida albicans 44506. The series is described as follows: Antimicrobial broth dilution assay, C. albicans. It counts as cell-based. The method, boiled down:
as §1

As to `CC(=O)N(C)CCc1cc(Br)c(OCCCNc2ncn(C)c3ncnc2-3)c(Br)c1` [Aphrocallistin, aphrocallistin], the protein binding entry in “Plasma protein binding” is on record as “moderate protein binding”. The plasma stability result in “Plasma stability, human” is “excellent stability”; in the series “Plasma stability, mouse” it was “excellent stability”. Further, in the series with DNA, the “displacement of ethidium bromide (direct DNA binding)” value was “no displacement of ethidium bromide was observed”. The antimicrobial activity entry (in [1]; in series [2]; in the series on Candida albicans 44506) was “did not show significant inhibition” throughout. Moreover, the solubility entry in the series “Solubility” is given as “high”. The values for the cell cycle arrest result in series [3] and in series [3] (listed as aphrocallistin) were “induce G1 cell cycle arrest” and “significant cell cycle arrest at G1”, respectively.

Values taken from PMC3031448 (Journal of natural products, 2009).
